Measured values published in PMC4425738 (Journal of controlled release : official journal of the …, 2014).

Tested on: Human adult epidermal keratinocytes
Test: Cell internalization in vitro
Type: cell-based
Method in brief: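 FITC-labelled peptide carrier (1, 4, 7 or 10 mg/mL in medium; 30 or 120 min) on keratinocytes seeded on poly-D-lysine glass dishes, grown 24 h in supplemented EpiLife at 37 °C, 5% CO2. Free-carrier arm: 0.1 mg/mL labelled peptide, 15 min, ± 10 mg/mL unlabelled carrier. Medium-only control. Hoechst 33342 nuclear stain, Trolox-HBSS washes, ethidium bromide to exclude dead cells, then confocal imaging. Mean ± SD.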

In the case of “FITC-AC-TGSTQHQ-CG, Disulfide Bridge 2–10 (disulfide) [FITC-SPACE peptide]”, the “increase of uptake by addition of free SPACE peptide” value (15 min, 0.1 mg/mL FITC-SPACE peptide with vs without 10 mg/mL unlabeled SPACE peptide, mean ± SD n=3) is reported as 3.9±1.5 fold, the intracellular localization (15 min, 0.1 mg/mL, absence of excess free SPACE peptide) is reported as “localized primarily in punctate spots” and the intracellular localization (15 min, 0.1 mg/mL, with 10 mg/mL free SPACE peptide) is reported as “cytoplasmic localization”. For the same substance, the intracellular localization (120 min, concentrations of 1–4 mg/mL) was “punctate fluorescent spots” and the intracellular localization (120 min, higher concentrations (7, 10 mg/mL)) was “diffused throughout the cytoplasm”.
